Assay outcomes: PubChem, several laboratories
Many of the other results were omitted from the sample, so hits are more common in it than they were.
CHOP inh – CHOP inhibition in unfolded protein response | AID 2732 | 220,000 compounds, 3.8% hits | inhibition, % at 10 µM | CHO-K1 CHOP-promoter luciferase, tunicamycin-induced, 15-18 h;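 active means compounds that reduced the stress-induced luciferase reporter signal by more than about 70% of percent inhibition, limit read from the data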
UPR XBP1 act – adaptive UPR (XBP1) activation. 330,000 compounds, 0.33% hits. activation, % at 20 µM. CHO-XBP1 luciferase reporter, IRE1-XBP1 UPR activation, luminescence; percent of tunicamycin response, DMSO as zero. AID 463104;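 active means versus positive control, 20 µM dose yields 30% or more activation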
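Assay system: IRE1-XBP1 luciferase reporter CHO line. Input: 1000 cells/well. Buffer or medium: F12 with 10% serum. Doses: 20 µM, 1% DMSO. Times: overnight seeding at 37 °C, 6 h compound treatment at 37 °C. Technique: Steady-Glo luciferase glow luminescence, 10 min after reagent addition.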
UPR CHOP act – activators of apoptotic arm of unfolded protein response (CHOP) | 330,000 compounds, 0.34% hits | activation, % at 10 µM | AID 449763 | CHO-CHOP luciferase reporter, UPR activation, luminescence; percent of tunicamycin response over DMSO baseline;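 active means at 10 µM dose, activation of 40% or more, normalized to positive control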
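Assay system: CHO-CHOP cells, stable luciferase reporter of PERK-eIF2a-CHOP signalling / Buffer or medium: F12 plus 10% serum / Compound dosing: one dose, 10 µM in 0.5% DMSO / Times: 6 h compound treatment, 37 °C / Technique: luciferase luminescence / Read-out: % reporter activation, DMSO baseline versus tunicamycin full activation / Benchmarks: tunicamycin and DMSO controls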
NOD2 RIPK2 PPI – blocks binding of human NOD2 to RIPK2 | CHO BLA complementation NOD2-RIPK2, CCF4 ratio | inhibition, % at 4.98 µM | 360,000 compounds, 0.38% hits | AID 624267; in the data active means inhibition above about 21%
TLR4-MyD88 BLA – TLR4-MyD88 interaction inhibition in cells; O00206+Q99836; HeLa CL3-4 TLR4/MyD88 BLA complementation, FRET ratio; inhibition, % at 8.4 µM; 200,000 compounds, 0.18% hits; AID 861; in the data active means inhibition above about 25%
Target sequence (O00206 whole entry, looked up): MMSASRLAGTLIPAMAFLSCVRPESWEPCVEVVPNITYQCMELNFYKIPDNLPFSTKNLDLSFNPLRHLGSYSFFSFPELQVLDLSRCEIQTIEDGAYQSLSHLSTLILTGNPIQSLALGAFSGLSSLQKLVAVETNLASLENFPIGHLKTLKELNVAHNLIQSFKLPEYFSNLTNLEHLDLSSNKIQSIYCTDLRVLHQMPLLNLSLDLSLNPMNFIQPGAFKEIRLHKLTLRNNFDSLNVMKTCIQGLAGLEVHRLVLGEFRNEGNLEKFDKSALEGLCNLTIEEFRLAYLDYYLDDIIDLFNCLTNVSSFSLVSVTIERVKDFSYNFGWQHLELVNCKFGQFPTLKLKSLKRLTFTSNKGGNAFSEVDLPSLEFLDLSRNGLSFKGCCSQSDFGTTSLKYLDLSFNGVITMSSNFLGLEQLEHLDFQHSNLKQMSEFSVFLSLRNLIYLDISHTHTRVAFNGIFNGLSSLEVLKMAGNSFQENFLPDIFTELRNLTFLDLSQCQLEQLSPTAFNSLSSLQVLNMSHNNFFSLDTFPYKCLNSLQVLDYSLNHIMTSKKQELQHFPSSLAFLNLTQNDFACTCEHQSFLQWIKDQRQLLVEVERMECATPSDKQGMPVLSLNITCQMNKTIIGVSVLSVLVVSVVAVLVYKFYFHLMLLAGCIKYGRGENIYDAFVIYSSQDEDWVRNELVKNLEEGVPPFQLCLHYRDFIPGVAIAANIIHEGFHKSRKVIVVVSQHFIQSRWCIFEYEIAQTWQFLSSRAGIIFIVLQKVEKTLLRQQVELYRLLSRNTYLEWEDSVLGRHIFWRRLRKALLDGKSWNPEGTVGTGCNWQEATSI
Target sequence (Q99836 whole entry, looked up): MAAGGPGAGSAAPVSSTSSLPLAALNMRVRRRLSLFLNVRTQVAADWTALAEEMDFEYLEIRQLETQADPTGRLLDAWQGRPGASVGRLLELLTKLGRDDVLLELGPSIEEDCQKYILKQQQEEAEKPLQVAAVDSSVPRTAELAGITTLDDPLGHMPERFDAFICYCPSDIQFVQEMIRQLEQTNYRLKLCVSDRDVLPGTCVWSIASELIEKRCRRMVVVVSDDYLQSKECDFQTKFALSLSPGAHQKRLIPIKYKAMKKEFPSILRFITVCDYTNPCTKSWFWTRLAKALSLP
TLR9-MyD88 block – TLR9-MyD88 interaction inhibition; Q9NR96+Q99836; CHO BLA complementation TLR9-MyD88, CCF4 FRET ratio; inhibition, % at 4.98 µM; 340,000 compounds, 0.21% hits;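 active means inhibition above the mean over all tested compounds plus 3 SD, cut at about 21% in these data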
CHOP UPR conf – confirmation of apoptotic unfolded protein response (CHOP) activators. shares compounds with UPR CHOP act. CHO-CHOP cells, CHOP-luciferase reporter luminescence; percent of tunicamycin response, DMSO as zero. activation, % at 10 µM. 1,000 compounds, 64% hits. AID 463112; in the data active means activation above about 33%
Of the large screens only hits and unclear results are named; the others gave an inactive call (follow-up assays come after a bar, where shown).

O=C(Nc1ccc(F)cc1)C(CCc1ccccc1)N1CCN(c2cccc(C(F)(F)F)n2)CC1 (configuration not stated)	none (no result: CHOP inh, UPR XBP1 act, UPR CHOP act, TLR4-MyD88 BLA, TLR9-MyD88 block)
Cc1cc(C)cc(Cn2cc(CN3CC(N4CCN(C)CC4)CS3(=O)=O)nn2)c1 (configuration not stated)	none (no result: CHOP inh, UPR XBP1 act, UPR CHOP act, TLR4-MyD88 BLA, TLR9-MyD88 block)
CCOC(=O)c1c(NC(=O)COC(=O)Cc2c[nH]c3ccccc23)sc(C(=O)N(C)C)c1C	none (no result: CHOP inh, TLR4-MyD88 BLA)
Cc1ccnc(Nc2nc(-c3ccc(O)c(O)c3)cs2)c1	UPR CHOP act 75.9 (no result: CHOP inh, TLR4-MyD88 BLA) | CHOP UPR conf 181.3
COc1ccc2c(c1)CCc1c(C(=O)Nc3cc(C)n(Cc4ccc(Cl)cc4)n3)noc1-2	CHOP inh 93.2, UPR XBP1 act 141.5, UPR CHOP act 107.3 | CHOP UPR conf 121.5
O=C(NC1CCCCC1)C1c2ccccc2OCC(=O)N1C1CC1 (configuration not stated)	none (no result: CHOP inh, UPR XBP1 act, UPR CHOP act, TLR4-MyD88 BLA, TLR9-MyD88 block)
CN1CCC(NC(=S)NC2CC2)CC1	UPR CHOP act 87.5 | CHOP UPR conf inactive
Nc1nc(N)c2ncn(C3C=CC(CO)C3)c2n1 (configuration not stated)	none (no result: CHOP inh, UPR XBP1 act, UPR CHOP act, TLR4-MyD88 BLA, TLR9-MyD88 block)
CC(C)(C)c1ccc(/C=C(\c2nc3ccccc3[nH]2)S(=O)(=O)c2ccccc2)cc1	UPR CHOP act 55.9 (no result: CHOP inh, TLR4-MyD88 BLA) | CHOP UPR conf 71.1
Cc1ccccc1S(=O)(=O)c1c(C)cc(C)n(C(C)C)c1=O	none
O=C(CN1CCN(S(=O)(=O)c2ccc(Cl)cc2)CC1)c1ccc(O)c(O)c1	UPR CHOP act 71.4 (no result: CHOP inh, TLR4-MyD88 BLA) | CHOP UPR conf inactive
CCNC(=S)N1CCN(C(=O)C(Cc2ccccc2)NC(C)=O)CC1 (configuration not stated)	UPR CHOP act 52.3 | CHOP UPR conf inactive
Cn1c2ccccc2c(=O)c2c(=O)n(-c3ccccc3)c(-c3ccc(C(C)(C)C)cc3)nc21	UPR CHOP act 58.9 (no result: TLR4-MyD88 BLA) | CHOP UPR conf inactive
O=c1oc2ccc(Cl)cc2cc1-c1nnc(Nc2cccc(C(F)(F)F)c2)s1	none
S=C(Nc1ccccc1)Nc1nccs1	UPR CHOP act 103.8 (no result: TLR4-MyD88 BLA) | CHOP UPR conf 59.5
O=C(CCCSCCCC(=O)NN=Cc1ccccc1)NN=Cc1ccccc1	none (no result: CHOP inh, UPR XBP1 act, UPR CHOP act, TLR4-MyD88 BLA)
COc1ccc(NS(=O)(=O)c2ccc(N3CCCC3=O)cc2)cn1	none
CCc1ccc(NC2=CC(=O)C(=O)c3ccccc32)cc1	UPR CHOP act 62.3 (no result: CHOP inh, TLR4-MyD88 BLA) | CHOP UPR conf inactive
Oc1ccc(-c2csc(Nc3ccccn3)n2)cc1O	UPR CHOP act 167.7 (no result: CHOP inh, TLR4-MyD88 BLA) | CHOP UPR conf 130.3
COc1ccccc1OCC(=O)OC/C(O)=C(\C#N)c1nc2ccccc2[nH]1	none
Cc1cc(C(=O)CCl)c(C)n1-c1cccc([N+](=O)[O-])c1	CHOP inh 104.2, UPR CHOP act 174.5 | CHOP UPR conf inactive
CCCCNC1C(CC)C(CCC)C(C#N)(C#N)C1(C#N)C#N (configuration not stated)	UPR CHOP act 74.3 | CHOP UPR conf 33.6
CC(C)C[C@@H](CN1CCCC1CN1C(=S)NC[C@@H]1Cc1ccc(O)cc1)N1C[C@H](Cc2ccc(O)cc2)N(CC2CCCCC2)C1=S (some centres not stated)	none (no result: CHOP inh, UPR XBP1 act, UPR CHOP act, TLR4-MyD88 BLA)
COc1cc2c(cc1NC(=O)COc1ccccc1OC)oc1ccccc12	none
COC(=O)c1cc(F)c(-n2cncn2)c(F)c1	none
CCCN(CCC)C(=O)c1cc([N+](=O)[O-])cc2c1-c1ccc([N+](=O)[O-])cc1C2=C(C#N)C#N	UPR CHOP act 334.7 (no result: NOD2 RIPK2 PPI, TLR4-MyD88 BLA, TLR9-MyD88 block) | CHOP UPR conf 201.4
Oc1ccc(-c2csc(Nc3cccc4ccccc34)n2)cc1O	UPR CHOP act 131.0 (no result: CHOP inh, TLR4-MyD88 BLA) | CHOP UPR conf 141.9
COc1c(Cl)cc(Cl)cc1/C=C/C(=O)c1ccc(NC(=O)c2cccs2)cc1	UPR CHOP act 54.7 | CHOP UPR conf 247.0
C1=CC2=NC34CCCCC3CC3=C(CCCC3)N4C2=CC1=NC1CCCCC1 (configuration not stated)	UPR CHOP act 48.5 (no result: CHOP inh, TLR4-MyD88 BLA) | CHOP UPR conf inactive
